From ChEMBL document CHEMBL1132562, “Ajoene is an inhibitor and subversive substrate of human glutathione reductase and Trypanosoma cruzi trypanothione reductase: crystallographic, kinetic, and spectroscopic studies” (J Med Chem, 1999)
Activity calls are given as the source filed them. The calls are words filed in the database; no cut-off is given here.

Tests used:
[1] = target: T1, Glutathione reductase, mitochondrial (Homo sapiens) (UniProt P00390); experiment: Kcat value determined against human Glutathione reductase (GR) by oxidation of NADPH
T1 sequence (whole entry): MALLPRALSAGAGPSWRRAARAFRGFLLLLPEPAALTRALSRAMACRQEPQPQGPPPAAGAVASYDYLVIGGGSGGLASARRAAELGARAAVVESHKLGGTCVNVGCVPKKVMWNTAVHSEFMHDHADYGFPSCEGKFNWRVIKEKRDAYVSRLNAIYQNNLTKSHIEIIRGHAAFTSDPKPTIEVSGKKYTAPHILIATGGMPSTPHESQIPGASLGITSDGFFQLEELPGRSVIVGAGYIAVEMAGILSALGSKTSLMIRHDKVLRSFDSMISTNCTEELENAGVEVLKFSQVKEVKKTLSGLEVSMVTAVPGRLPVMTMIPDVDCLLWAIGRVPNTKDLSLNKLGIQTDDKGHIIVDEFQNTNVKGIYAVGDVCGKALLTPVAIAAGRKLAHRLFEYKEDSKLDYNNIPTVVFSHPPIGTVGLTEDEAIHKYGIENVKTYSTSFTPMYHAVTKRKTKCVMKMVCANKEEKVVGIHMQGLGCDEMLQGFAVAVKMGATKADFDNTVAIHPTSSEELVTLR
How it was run: (§1)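 Recombinant human glutathione reductase in GR assay buffer (phosphate, 200 mM KCl, 1 mM EDTA, pH 6.9) at 25 °C with 150 μM NADPH and ajoene or DATS as substrate. NADPH consumption read at 340 nm. Where GSH is present, it is added to the mixture. Controls held NADPH and enzyme only (intrinsic oxidase activity).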

[2] = target: T1, Glutathione reductase, mitochondrial (Homo sapiens); experiment: kcat/Km value determined against human Glutathione reductase (GR) by oxidation of NADPH; how it was run: as §1
[3] = target: T1, Glutathione reductase, mitochondrial (Homo sapiens); experiment: Kcat value determined against human Glutathione reductase (GR) by reduction of cytochrome c
How it was run: (§2)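 1–2 U human GR preincubated 2 min at 25 °C with 200 μM NADPH and 25 μM horse heart cytochrome c in assay buffer, pH 7.5. Reaction started with 200 μM ajoene or DATS. Cytochrome c reduction followed at 550 nm (ε 19.1 mM⁻¹ cm⁻¹). Controls without enzyme. Superoxide tested by adding superoxide dismutase.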

[4] = target: Trypanothione reductase (Trypanosoma cruzi) (UniProt P28593); experiment: kcat/Km value determined against Trypanothione reductase (TR) by oxidation of NADPH
How it was run: (§3)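 T. cruzi trypanothione reductase, recombinant, with NADPH and ajoene as substrate in TR assay buffer (40 mM Hepes, 1 mM EDTA, pH 7.5) at 25 °C. NADPH oxidation followed as absorbance decrease at 340 nm. Controls held only NADPH and enzyme, giving the intrinsic oxidase activity.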

[5] = target: Trypanothione reductase (Trypanosoma cruzi) (UniProt P28593); experiment: Percent inhibition of Trypanothione reductase (TR) with 200 uM (Z)-ajoene in the presence of NADPH at 37 C
How it was run: (§4)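 T. cruzi TR (0.4–1.0 U in 200 μL) incubated at 37 °C with 200 μM NADPH and 200 μM ajoene for up to 60 min. Aliquots assayed for residual activity: 100 μM NADPH, 120 μM trypanothione disulfide, Hepes pH 7.5, 340 nm decrease.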

[6] = target: Trypanothione reductase (Trypanosoma cruzi) (UniProt P28593); experiment: Kcat value determined against Trypanothione reductase (TR) by oxidation of NADPH; how it was run: as §3
[7] = target: Trypanothione reductase (Trypanosoma cruzi) (UniProt P28593); experiment: kcat/Km value determined against Trypanothione reductase (TR); how it was run: as §3
[8] = target: T1, Glutathione reductase, mitochondrial (Homo sapiens); experiment: Percent inhibition of 0.3 uM (Z)-ajoene in the presence of NADPH for 15 min at 37 C
How it was run: (§5)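 GR (0.4–1.0 U in 200 μL; 0.3 μM) incubated at 37 °C in GR assay buffer, pH 6.9, with 200 μM NADPH (or without) and 12.5–200 μM ajoene. Ethanol replaced inhibitor in controls. 2-μL aliquots taken over time were assayed for remaining activity in a standard GR assay: 100 μM NADPH, 1 mM GSSG, 340 nm, 25 °C.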

[9] = target: T1, Glutathione reductase, mitochondrial (Homo sapiens); experiment: Percent inhibition of 0.3 uM (Z)-ajoene in the absence of NADPH for 15 min at 37 C; NI=No Inhibition; how it was run: as §5
[10] = target: T1, Glutathione reductase, mitochondrial (Homo sapiens); experiment: kcat/Km value determined against human Glutathione reductase (GR); how it was run: as §1
[11] = target: T1, Glutathione reductase, mitochondrial (Homo sapiens); experiment: Kcat value determined against human Glutathione reductase (GR) by oxidation of NADPH in the presence of GSH; how it was run: as §1
[12] = target: T1, Glutathione reductase, mitochondrial (Homo sapiens); experiment: Kcat value determined against human Glutathione reductase (GR) by reduction of cytochrome c in the presence of GSH; how it was run: as §2
[13] = target: T1, Glutathione reductase, mitochondrial (Homo sapiens); experiment: Percent inhibition of 0.3 uM (E)-ajoene in the presence of NADPH for 15 min at 37 C; how it was run: as §5
[14] = target: Trypanothione reductase (Trypanosoma cruzi) (UniProt P28593); experiment: Percent inhibition of Trypanothione reductase (TR) with 200 uM (E)-ajoene in the presence of NADPH at 37 C; how it was run: as §4
[15] = target: T1, Glutathione reductase, mitochondrial (Homo sapiens); experiment: Percent inhibition of 0.3 uM (E)-ajoene in the absence of NADPH for 15 min at 37 C; NI=No Inhibition; how it was run: as §5

Sequence of Trypanothione reductase (Trypanosoma cruzi) (P28593 whole entry, looked up): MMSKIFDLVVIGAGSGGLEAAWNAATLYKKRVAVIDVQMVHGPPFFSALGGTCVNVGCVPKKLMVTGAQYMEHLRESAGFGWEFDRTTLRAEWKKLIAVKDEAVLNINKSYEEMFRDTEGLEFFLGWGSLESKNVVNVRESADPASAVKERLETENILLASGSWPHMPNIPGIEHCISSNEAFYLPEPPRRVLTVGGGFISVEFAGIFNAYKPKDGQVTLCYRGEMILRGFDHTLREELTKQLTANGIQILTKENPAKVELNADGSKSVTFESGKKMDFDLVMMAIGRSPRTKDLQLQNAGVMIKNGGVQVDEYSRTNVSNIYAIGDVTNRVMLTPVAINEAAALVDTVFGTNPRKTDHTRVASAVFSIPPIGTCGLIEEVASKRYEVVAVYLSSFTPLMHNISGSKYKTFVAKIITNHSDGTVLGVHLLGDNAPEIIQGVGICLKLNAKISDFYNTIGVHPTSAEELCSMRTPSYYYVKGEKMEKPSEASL

| k cat [1] | k cat/Km [2] | k cat [3] | k cat/Km [4] | inhibition [5] | k cat [6] | k cat/Km [7] | inhibition [8] | inhibition [9] | k cat/Km [10] | k cat [11] | k cat [12] | inhibition [13] | inhibition [14] | inhibition [15] | SMILES |
| --- | --- | --- | --- | --- | --- | --- | --- | --- | --- | --- | --- | --- | --- | --- | --- |
| 0.16 s⁻¹ | 1000 M⁻¹ s⁻¹ |  |  |  |  |  |  |  |  |  |  |  |  |  | C=CCSSSCC=C |
| 2.6 s⁻¹ | 6840 M⁻¹ s⁻¹ | 0.06 s⁻¹ | 335 M⁻¹ s⁻¹ | 40% | 0.67 s⁻¹ | 340 M⁻¹ s⁻¹ | 50% | inactive | 6800 M⁻¹ s⁻¹ |  |  |  |  |  | C=CCSS/C=C\C[S+]([O-])CC=C (centres undefined) |
| 0.34 s⁻¹ | 425 M⁻¹ s⁻¹ | 0.1 s⁻¹ | 335 M⁻¹ s⁻¹ |  | 0.67 s⁻¹ | 340 M⁻¹ s⁻¹ |  |  | 680 M⁻¹ s⁻¹ | 1.47 s⁻¹ | 0.32 s⁻¹ | 50% | 50% | inactive | C=CCSS/C=C/C[S+]([O-])CC=C (centres undefined) |
